Measured values as given in ChEMBL document CHEMBL4680236, “Design, synthesis and structure-activity relationships of novel 15-membered macrolides: Quinolone/quinoline-containing sidechains tethered to the C-6 position of azithromycin acylides” (Eur J Med Chem, 2020).
Values after ≈ are worked out from the molar mass of the structure shown.

Key:
Type in all cases: functional
[1] = tested on: Staphylococcus aureus; assay: Ratio of MBC to MIC against MLSB/methicillin/ciprofloxacin-resistant Staphylococcus aureus PU32 harboring ermA gene
[2] = tested on: Haemophilus influenzae; assay: Antibacterial activity against azithromycin-susceptible Haemophilus influenzae ATCC 49247 assessed as reduction in microbial growth
[3] = tested on: Streptococcus pneumoniae; assay: Bactericidal activity against MLSB-resistant Streptococcus pneumoniae 07P390 harboring ermB gene assessed as reduction in microbial growth
Procedure, shortened: (§1)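 Bacteria were exposed to 1- to 8-fold their MIC of test sample, then transferred to fresh culture medium without antibacterial compound and incubated for the required time. Colonies were then counted. MBC is the lowest concentration giving a reduction in colony number of >3 Log₁₀.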

[4] = tested on: Streptococcus pneumoniae; assay: Ratio of MBC to MIC against penicillin-susceptible Streptococcus pneumoniae PU09
[5] = tested on: Streptococcus pneumoniae; assay: Bactericidal activity against Erythromycin-susceptible Streptococcus pneumoniae ATCC 49619
Procedure, shortened: (§2)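 Bacteria were exposed to 1- to 8-fold MIC of the sample, then transferred to fresh medium without antibacterial. After further incubation, colonies were counted. MBC was taken as the lowest concentration giving a >3 log10 reduction in colony number.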

[6] = tested on: Streptococcus pneumoniae; assay: Ratio of MBC to MIC against Erythromycin-susceptible Streptococcus pneumoniae ATCC 49619
[7] = tested on: Streptococcus pneumoniae; assay: Antibacterial activity against penicillin-susceptible Streptococcus pneumoniae PU09 harboring mef gene assessed as reduction in microbial growth
[8] = tested on: Streptococcus pneumoniae; assay: Antibacterial activity against Erythromycin-susceptible Streptococcus pneumoniae ATCC 49619 assessed as reduction in microbial growth
[9] = tested on: Staphylococcus aureus; assay: Antibacterial activity against MLSB/methicillin/ciprofloxacin-resistant Staphylococcus aureus PU32 harboring ermA gene assessed as reduction in microbial growth
[10] = tested on: Haemophilus influenzae; assay: Bactericidal activity against azithromycin-susceptible Haemophilus influenzae ATCC 49247; procedure, shortened: as §2
[11] = tested on: Haemophilus influenzae; assay: Ratio of MBC to MIC against azithromycin-susceptible Haemophilus influenzae ATCC 49247
[12] = tested on: Staphylococcus aureus; assay: Antibacterial activity against MLSB/methicillin-resistant Staphylococcus aureus 15B196 assessed as reduction in microbial growth
[13] = tested on: Streptococcus pneumoniae; assay: Antibacterial activity against MLSB-resistant Streptococcus pneumoniae 07P390 harboring ermB gene assessed as reduction in microbial growth
[14] = tested on: Streptococcus pneumoniae; assay: Ratio of MBC to MIC against MLSB-resistant Streptococcus pneumoniae 07P390 harboring ermB
[15] = tested on: Staphylococcus aureus; assay: Bactericidal activity against MLSB/methicillin/ciprofloxacin-resistant Staphylococcus aureus PU32 harboring ermA gene; procedure, shortened: as §1
[16] = tested on: Streptococcus pneumoniae; assay: Bactericidal activity against penicillin-susceptible Streptococcus pneumoniae PU09 harboring mef gene; procedure, shortened: as §1
[17] = tested on: Staphylococcus aureus; assay: Bactericidal activity against MLSB/methicillin-resistant Staphylococcus aureus 15B196; procedure, shortened: as §1
[18] = tested on: Escherichia coli; assay: Antibacterial activity against Escherichia coli JW5503-1 depletion of toIC efflux gene assessed as reduction in microbial growth
[19] = tested on: Streptococcus pyogenes; assay: Antibacterial activity against MLSB-resistant Streptococcus pyogenes 12-206 harboring ermA gene assessed as reduction in microbial growth
[20] = tested on: Escherichia coli; assay: Antibacterial activity against Escherichia coli JW5503-KanS depletion of toIC efflux gene assessed as reduction in microbial growth
[21] = tested on: Staphylococcus aureus; assay: Ratio of MBC to MIC against MLSB/methicillin-resistant Staphylococcus aureus 15B196
[22] = tested on: Streptococcus pyogenes; assay: Bactericidal activity against MLSB-resistant Streptococcus pyogenes 12-206 harboring ermA gene; procedure, shortened: as §1
[23] = tested on: Streptococcus pyogenes; assay: Ratio of MBC to MIC against MLSB-resistant Streptococcus pyogenes 12-206 harboring ermA gene
[24] = tested on: Haemophilus influenzae; assay: Antibacterial activity against azithromycin-susceptible Haemophilus influenzae ATCC 49247 assessed as reduction in microbial growth relative to ciprofloxacin
[25] = tested on: Staphylococcus aureus; assay: Antibacterial activity against MLSB/methicillin/ciprofloxacin-resistant Staphylococcus aureus PU32 harboring ermA gene assessed as reduction in microbial growth relative to ciprofloxacin
[26] = tested on: Staphylococcus aureus; assay: Antibacterial activity against MLSB/methicillin-resistant Staphylococcus aureus 15B196 assessed as reduction in microbial growth relative to ciprofloxacin

Structure (SMILES) | Ratio [1] | MIC [2] [µg/mL] | MBC [3] [µg/mL] | Ratio [4] | MBC [5] [µg/mL] | Ratio [6] | MIC [7] [µg/mL] | MIC [8] [µg/mL] | MIC [9] [µg/mL] | MBC [10] [µg/mL] | Ratio [11] | MIC [12] [µg/mL] | MIC [13] [µg/mL] | Ratio [14] | MBC [15] [µg/mL] | MBC [16] [µg/mL] | MBC [17] [µg/mL] | MIC [19] [µg/mL] | fold change (FC) [24] | fold change (FC) [25] | other results
CC[C@H]1OC(=O)[C@H](C)[C@@H](OC(=O)Cc2ccccn2)[C@H](C)[C@@H](O[C@@H]2O[C@H](C)C[C@H](N(C)C)[C@H]2O)[C@](C)(OC(=O)CCNCCCCc2cnc3ccccc3c2)C[C@@H](C)CN(C)[C@H](C)[C@@H](O)[C@]1(C)O | 4 | 16 | 32 | 1 | 0.5 (≈ 0.519 µM) | 2 | 4 | 0.25 | 4 | 32 (≈ 33.2 µM) | 2 | 256 | 8 | 4 | 16 (≈ 16.6 µM) | 4 (≈ 4.15 µM) | > 256 | – | – | – | –
O=C(O)c1cn(C2CC2)c2cc(N3CCNCC3)c(F)cc2c1=O [CIPROFLOXACIN] | – | – | – | – | – | – | 2 | 2 | 256 | 0.008 (≈ 0.0241 µM) | – | 0.5 | 2 | – | > 256 | – | 0.5 (≈ 1.51 µM) | 0.5 | – | – | MIC [18]: ≤ 0.064 µg/mL; MIC [20]: ≤ 0.064 µg/mL
CC[C@H]1OC(=O)[C@H](C)[C@@H](OC(=O)Cc2ccccn2)[C@H](C)[C@@H](O[C@@H]2O[C@H](C)C[C@H](N(C)C)[C@H]2O)[C@](C)(OC(=O)CCN2CCN(c3cc4c(cc3F)c(=O)c(C(N)=O)cn4C3CC3)CC2)C[C@@H](C)CN(C)[C@H](C)[C@H]2OC(=O)O[C@@]21C | >8 | 256 | 32 | 2 | 8 (≈ 7.14 µM) | 2 | 8 | 4 | 32 | > 256 | – | 32 | 32 | 1 | > 256 | 16 (≈ 14.3 µM) | > 256 | 16 | – | – | Ratio [21]: >8; MBC [22]: 16 µg/mL (≈ 14.3 µM); Ratio [23]: 1
CC[C@H]1OC(=O)[C@H](C)[C@@H](O[C@H]2C[C@@](C)(OC)[C@@H](O)[C@H](C)O2)[C@H](C)[C@@H](O[C@@H]2O[C@H](C)C[C@H](N(C)C)[C@H]2O)[C@](C)(OC)C[C@@H](C)C(=O)[C@H](C)[C@@H](O)[C@]1(C)O [CLARITHROMYCIN] | – | 16 | – | – | – | – | 8 | – | 64 | – | – | ≥ 16 | > 256 | – | – | – | – | > 256 | 1768 | 0.11 | fold change (FC) [26]: >57
CC[C@H]1OC(=O)[C@H](C)C(=O)[C@H](C)[C@@H](O[C@@H]2O[C@H](C)C[C@H](N(C)C)[C@H]2O)[C@](C)(OC)C[C@@H](C)C(=O)[C@H](C)[C@H]2N(CCCCn3cnc(-c4cccnc4)c3)C(=O)O[C@]12C [TELITHROMYCIN] | – | 4 | > 0.125 | 2 | ≤ 0.008 | – | 0.25 | ≤ 0.008 | 2 | – | – | 4 | 0.016 | >8 | – | 0.5 (≈ 0.616 µM) | – | 0.25 | 407 | 0.0032 | fold change (FC) [26]: >52
CC[C@H]1OC(=O)[C@H](C)[C@@H](OC(=O)Cc2ccccn2)[C@H](C)[C@@H](O[C@@H]2O[C@H](C)C[C@H](N(C)C)[C@H]2O)[C@](C)(OC(=O)CCNCC#Cc2cnc3ccccc3c2)C[C@@H](C)CN(C)[C@H](C)[C@@H](O)[C@]1(C)O | 4 | 4 | > 8 | 1 | 0.125 (≈ 0.132 µM) | 1 | 2 | 0.125 | 2 | 4 (≈ 4.23 µM) | 1 | 128 | 1 | >8 | 8 (≈ 8.45 µM) | 2 (≈ 2.11 µM) | > 256 | – | – | – | –
